# Assay results of several laboratories.
# Lines come from different studies, so protocols differ.
# SIRT6: NAD-dependent protein deacylase sirtuin-6 (SIRT6, Homo sapiens, UniProt Q8N6T7)
# ALK: ALK tyrosine kinase receptor (ALK, Homo sapiens, UniProt Q9UM73)
# CCR2: C-C chemokine receptor type 2 (CCR2, Homo sapiens, UniProt P41597)
# MAPK10: Mitogen-activated protein kinase 10 (MAPK10, Homo sapiens, UniProt P53779)
# SCN5A: Sodium channel protein type 5 subunit alpha (SCN5A, Homo sapiens, UniProt Q14524)
# PARP2: Poly [ADP-ribose] polymerase 2 (PARP2, Homo sapiens, UniProt Q9UGN5)
# CCR5: C-C chemokine receptor type 5 (CCR5, Homo sapiens, UniProt P51681)
# CTSB: Cathepsin B (CTSB, Homo sapiens, UniProt P07858)
Compound,target,test,conditions,IC50
NC(=O)c1ccc(C(=O)NOCc2ccc(Nc3ccccc3)cc2)cc1,SIRT6,"enzyme activity, inhibitor, fluorescence",,2610 nM
Cc1cc(-c2cc(C#N)ccc2O[C@@H]2C[C@]2(CO)c2ccc(F)cc2F)n[nH]1 (racemic),ALK,"enzyme activity, inhibitor, TR-FRET",,34 nM
NC(=O)c1ccc(C(=O)NOCc2ccc(-n3cccn3)cc2)cc1,SIRT6,"enzyme activity, inhibitor, fluorescence",,2230 nM
CN(Cc1ccc(NC(=O)C2=Cc3cc(-c4ccc(OCCCO)cc4)ccc3CCC2)cc1)C1CCOCC1,CCR2,"ligand displacement, radioligand",cell membranes,199 nM
Cc1[nH]c(N)nc1-c1ccnc(Nc2ccc(N3CCOCC3)cc2)c1,MAPK10,"enzyme activity, inhibitor, ELISA",,1390 nM
O=C(NCCN1CCCC1)c1cc(-c2ccc(CN3CCOCC3)cc2)nc2ccc(F)cc12,SCN5A,"ion current, inhibitor, patch clamp",,16000 nM
COC[C@]1(c2ccc(F)cc2F)C[C@H]1Oc1ccc(C#N)cc1-c1cc(C)[nH]n1 (racemic),ALK,"enzyme activity, inhibitor, TR-FRET",,43 nM
NCCc1ccc(C(=O)NOCc2ccc(C(F)(F)F)cc2)cc1,SIRT6,"enzyme activity, inhibitor, fluorescence",,2650 nM
NC(=O)c1ccc[n+]([C@@H]2O[C@H](COP(=O)([O-])OP(=O)(O)OC[C@H]3O[C@@H](n4cnc5c(N)ncnc54)[C@H](O)[C@@H]3O)[C@@H](O)[C@H]2O)c1,PARP2,"enzyme activity, inhibitor",,50000 nM
CN(Cc1ccc(NC(=O)C2=Cc3cc(-c4ccc(OCCCF)cc4)ccc3CCC2)cc1)C1CCOCC1,CCR2,"calcium signal, antagonist",,130 nM
CCn1c(-c2nc3cc(C(=O)N4CCC[C@@H](N)C4)cc(OC)c3n2C)cc2cccnc21,SCN5A,"ion current, inhibitor",,50100 nM
O=C1c2ccccc2-c2cccc3cccc1c23,"Receptor-type tyrosine-protein phosphatase C (PTPRC, Homo sapiens, UniProt P08575)","enzyme activity, inhibitor, fluorescence",,> 150000 nM
NC(=O)c1ccc(C(=O)NOCc2cccc(F)c2)cc1,SIRT6,"enzyme activity, inhibitor, fluorescence",,6610 nM
CC(=O)c1ccc2[nH]c3nc(C)ccc3c2c1,ALK,"enzyme activity, inhibitor, ELISA",,> 10000 nM
NC(=O)c1ccc(C(=O)NOCc2ccc(C(=O)c3ccccc3)cc2)cc1,SIRT6,"enzyme activity, inhibitor, fluorescence",,2800 nM
Cc1cc(-c2cccc(S(C)(=O)=O)c2)[nH]n1,ALK,"enzyme activity, inhibitor, TR-FRET",,120000 nM
CN(Cc1ccc(NC(=O)C2=Cc3cc(-c4ccc(OCCCCCCCF)cc4)ccc3CCC2)cc1)C1CCOCC1,CCR5,"ligand displacement, radioligand",cell membranes,3600 nM
COc1cc(/C=N/n2c(C)nc3ccc(Br)cc3c2=O)ccc1OCc1ccc(Cl)cc1,CTSB,"enzyme activity, inhibitor",,45800 nM
CSc1nc(C)c(-c2ccnc(NC3CCOCC3)c2)[nH]1,MAPK10,"enzyme activity, inhibitor, ELISA",,2630 nM
Cc1nc2ccccc2c(=O)n1NC(=O)CSc1nc2ccccc2c(=O)n1-c1ccccc1,CTSB,"enzyme activity, inhibitor",,62800 nM
CCOc1ccc2c(-c3cc(C)nc(Nc4cc(OC)cc(C(F)(F)F)c4)n3)cnn2n1,"Dual specificity protein kinase CLK3 (CLK3, Homo sapiens, UniProt P49761)","enzyme activity, inhibitor",,> 10000 nM
NC(=O)c1ccc(C(=O)NOCc2ccc(Sc3ccc(N)cc3)c(C(F)(F)F)c2)cc1,SIRT6,"enzyme activity, inhibitor, fluorescence",,1800 nM
COc1ccc(-c2ccc3[nH]c4ncc(-c5cccc(N)c5)cc4c3c2)cc1,ALK,"enzyme activity, inhibitor, ELISA",,> 10000 nM
C=C(C)[C@H](CCC(C)(C)O)Cc1c(O)cc(OC)c2c1O[C@H](c1ccc(O)cc1O)CC2=O,"Fatty acid synthase (FASN, Gallus gallus, UniProt P12276)","enzyme activity, inhibitor, radiometric",,98200 nM
Cc1ccc(C(=O)Nc2ccc(Oc3cc4cnn(C)c4cc3-c3cn[nH]c3)c(F)c2)c(=O)n1-c1ccc(F)cc1,"Angiopoietin-1 receptor (TEK, Homo sapiens, UniProt Q02763)","enzyme activity, inhibitor, radiometric",,4 nM
O=c1cc(-c2ccccc2)oc2c1ccc1ccccc12,"Cyclin-dependent kinase 2, with cyclin E1 (CDK2, Homo sapiens, UniProt P24941)","enzyme activity, inhibitor, ADP detection",,> 100000 nM
NC(=O)c1ccc(C(=O)NOCc2ccc(Sc3cc(Cl)cc(Cl)c3)c(C(F)(F)F)c2)cc1,SIRT6,"enzyme activity, inhibitor, fluorescence",,1240 nM
Cc1cc(-c2cc(C#N)ccc2O[C@@H]2C[C@]2(CN)c2ccc(F)cc2F)n[nH]1 (racemic),ALK,"enzyme activity, inhibitor, TR-FRET",,29 nM
C=CC(=O)N1CCN(C(=O)c2cc(Cc3n[nH]c(=O)c4ccccc34)ccc2F)CC1,PARP2,"enzyme activity, inhibitor",,31.7 nM
Cc1cnc(-c2ccc(-c3ccc(NC(=O)Nc4c(F)cc(F)cc4F)cc3F)c3c2C(=O)NC3)[nH]1,"Vascular endothelial growth factor receptor 3 (FLT4, Homo sapiens, UniProt P35916)","enzyme activity, inhibitor",,87.6 nM
O=C(Nc1ccn(Cc2ccc(O)cc2C(F)(F)F)n1)c1c(F)cccc1F,"Transient receptor potential cation channel subfamily V member 4 (Trpv4, Rattus norvegicus, UniProt Q9ERZ8)",ion current,,> 10000 nM
OCc1cc(C(O)CNCCCCCCOCCCCc2ccccc2)ccc1O (stereo not drawn),CCR5,"calcium signal, antagonist",,64600 nM
Cc1ccc(CONC(=O)c2ccc(C(N)=O)cc2)cc1,SIRT6,"enzyme activity, inhibitor, fluorescence",,7710 nM
c1ccc(Nc2ccc3c(n2)[nH]c2ccccc23)cc1,ALK,"enzyme activity, inhibitor, ELISA",,> 10000 nM
N#Cc1ccc(COC[C@H]2O[C@@H](n3c(NCc4ccc(Cl)c(Cl)c4)nc4c(N)ncnc43)[C@H](O)[C@@H]2O)cc1,"Heat shock cognate 71 kDa protein (HSPA8, Homo sapiens, UniProt P11142)","ligand displacement, FP",,390 nM
Nc1nonc1-n1cc(C(=O)N/N=C/c2cccc(O)c2O)nn1,SIRT6,"enzyme activity, inhibitor, fluorescence",,13800 nM
Cc1cc(-c2cc(C#N)ccc2O[C@H]2C[C@H]2c2ccc(F)cc2F)n[nH]1,ALK,"phosphorylation in cells, inhibitor, ELISA",,> 1000 nM
CN(Cc1ccc(NC(=O)C2=Cc3cc(-c4ccc(OCCCCCF)cc4)ccc3CCC2)cc1)C1CCOCC1,CCR5,"ligand displacement, radioligand",cell membranes,2000 nM
COc1ccc2c(Oc3ccc4c(C(=O)Nc5ccccc5N)cccc4c3)ccnc2c1,"Tyrosine-protein kinase Fyn (FYN, Homo sapiens, UniProt P06241)","enzyme activity, inhibitor",,> 500 nM
